This note sets out measurements from ChEMBL document CHEMBL4270490, “Synthesis and biological evaluation of morpholine-substituted diphenylpyrimidine derivatives (Mor-DPPYs) as potent EGFR T790M inhibitors with improved activity toward the gefitinib-resistant non-small cell lung cancers (NSCLC)” (Eur J Med Chem, 2017).

The test system of series [1] is A549. The experiment in a line: Antiproliferative activity against human A549 cells incubated for 72 hrs by MTT assay. The note with it: A549, 72 h. In kind it is functional, cell-based.
In series [2] the test system is HCC827. The experiment in a line: Antiproliferative activity against human HCC827 cells incubated for 72 hrs by MTT assay. The class given is functional, cell-based. The note with it: HCC827, 72 h.
In series [3] the target is T1, Epidermal growth factor receptor (Homo sapiens, UniProt P00533). The class given is cell-based, Sf9.
T1 sequence (P00533 whole entry): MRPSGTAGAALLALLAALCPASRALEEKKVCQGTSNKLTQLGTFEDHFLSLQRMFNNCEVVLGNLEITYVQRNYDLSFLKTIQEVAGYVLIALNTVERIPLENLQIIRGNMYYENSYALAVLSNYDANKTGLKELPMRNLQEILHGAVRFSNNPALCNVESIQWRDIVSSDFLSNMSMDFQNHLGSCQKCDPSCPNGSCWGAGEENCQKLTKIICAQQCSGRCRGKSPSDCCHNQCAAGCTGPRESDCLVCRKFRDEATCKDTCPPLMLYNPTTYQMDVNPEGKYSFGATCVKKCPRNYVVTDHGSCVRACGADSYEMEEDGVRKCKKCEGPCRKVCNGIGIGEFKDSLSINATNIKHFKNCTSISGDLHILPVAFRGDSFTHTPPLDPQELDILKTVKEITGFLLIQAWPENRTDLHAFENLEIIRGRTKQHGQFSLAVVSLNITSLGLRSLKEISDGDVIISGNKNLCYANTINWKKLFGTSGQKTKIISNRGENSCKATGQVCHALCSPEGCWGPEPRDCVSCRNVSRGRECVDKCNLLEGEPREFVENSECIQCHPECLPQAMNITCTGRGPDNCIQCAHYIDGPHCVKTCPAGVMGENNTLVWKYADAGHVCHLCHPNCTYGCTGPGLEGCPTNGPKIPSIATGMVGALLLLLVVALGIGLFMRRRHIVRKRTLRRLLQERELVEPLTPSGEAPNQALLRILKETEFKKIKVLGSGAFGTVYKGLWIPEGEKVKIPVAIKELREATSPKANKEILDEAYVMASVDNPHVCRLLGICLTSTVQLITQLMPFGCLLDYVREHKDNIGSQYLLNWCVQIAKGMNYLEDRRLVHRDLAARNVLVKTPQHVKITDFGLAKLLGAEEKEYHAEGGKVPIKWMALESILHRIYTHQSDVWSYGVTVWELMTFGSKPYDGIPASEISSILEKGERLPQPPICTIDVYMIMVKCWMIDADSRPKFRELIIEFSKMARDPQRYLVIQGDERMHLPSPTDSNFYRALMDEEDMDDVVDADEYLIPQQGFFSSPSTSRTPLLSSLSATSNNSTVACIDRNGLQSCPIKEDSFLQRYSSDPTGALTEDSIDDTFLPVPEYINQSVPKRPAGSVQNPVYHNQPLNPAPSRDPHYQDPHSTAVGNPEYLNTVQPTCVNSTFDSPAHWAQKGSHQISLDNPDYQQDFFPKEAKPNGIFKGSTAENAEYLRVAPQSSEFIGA
For series [4], the target named is Epidermal growth factor receptor (Homo sapiens, UniProt P00533, L858R/T790M). Briefly: biochemical. In kind it is cell-based, Sf9.
Sequence of Epidermal growth factor receptor (Homo sapiens, UniProt P00533, L858R/T790M) (P00533 25-1210 T790M/L858R limits assumed): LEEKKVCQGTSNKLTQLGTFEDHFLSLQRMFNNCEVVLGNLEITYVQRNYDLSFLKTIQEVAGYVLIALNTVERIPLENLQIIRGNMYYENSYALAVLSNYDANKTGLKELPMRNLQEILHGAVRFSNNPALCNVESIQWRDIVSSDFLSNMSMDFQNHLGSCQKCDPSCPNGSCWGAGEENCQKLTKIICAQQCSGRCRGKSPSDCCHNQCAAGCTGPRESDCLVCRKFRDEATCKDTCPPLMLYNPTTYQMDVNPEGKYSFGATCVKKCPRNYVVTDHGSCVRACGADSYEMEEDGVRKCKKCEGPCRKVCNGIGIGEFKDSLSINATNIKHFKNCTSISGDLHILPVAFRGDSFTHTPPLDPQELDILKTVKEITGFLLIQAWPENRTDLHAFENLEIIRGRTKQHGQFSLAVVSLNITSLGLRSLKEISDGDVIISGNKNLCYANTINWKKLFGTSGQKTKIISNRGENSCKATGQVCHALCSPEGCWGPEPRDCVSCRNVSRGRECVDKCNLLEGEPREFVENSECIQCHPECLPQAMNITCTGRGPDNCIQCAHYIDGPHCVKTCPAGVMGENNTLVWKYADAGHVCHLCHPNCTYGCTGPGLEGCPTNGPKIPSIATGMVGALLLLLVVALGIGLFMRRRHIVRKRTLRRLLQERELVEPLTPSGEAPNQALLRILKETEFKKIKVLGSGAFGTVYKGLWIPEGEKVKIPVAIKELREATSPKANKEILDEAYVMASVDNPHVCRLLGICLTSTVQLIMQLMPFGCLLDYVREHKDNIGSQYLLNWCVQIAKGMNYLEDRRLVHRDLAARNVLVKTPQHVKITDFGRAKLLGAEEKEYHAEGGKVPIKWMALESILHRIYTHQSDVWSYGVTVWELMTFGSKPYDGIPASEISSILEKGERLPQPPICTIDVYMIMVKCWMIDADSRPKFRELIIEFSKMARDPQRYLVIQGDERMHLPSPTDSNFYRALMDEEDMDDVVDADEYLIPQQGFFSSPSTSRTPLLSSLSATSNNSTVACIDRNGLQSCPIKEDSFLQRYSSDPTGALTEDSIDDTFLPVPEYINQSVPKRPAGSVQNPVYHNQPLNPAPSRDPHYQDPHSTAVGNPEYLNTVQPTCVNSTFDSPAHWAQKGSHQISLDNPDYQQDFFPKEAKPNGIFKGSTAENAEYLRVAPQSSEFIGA
Series [5] is described as follows: Antiproliferative activity against NHBE cells incubated for 72 hrs by MTT assay. In kind it is ADME, cell-based. The note with it: Homo sapiens. (Formazan colour is commonly taken as a measure of viable cells.)
Series [6] has as its system NCI-H1975. Briefly: Antiproliferative activity against human NCI-H1975 cells incubated for 72 hrs by MTT assay. The class given is functional, cell-based. The note with it: NCI-H1975, 72 h.
For series [7], the system named is A-431. Briefly: Antiproliferative activity against human A431 cells incubated for 72 hrs by MTT assay. The class given is functional, cell-based. The note with it: A-431, 72 h.
Series [8] deals with NCI-H1975. Briefly: Antitumor activity against human NCI-H1975 cells xenografted in STOCK-Foxn1nu/Nju nude mouse assessed as inhibition of tumor growth at 50 mg/kg/day, po qd for 14 days relative to untreated control. In kind it is functional. The note with it: 336 h, read-out: TGI. Summed up:
(§1)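 Nude mice (STOCK-Foxn1nu/Nju, 5–6 weeks, 20–25 g) were given s.c. 3×10⁶ H1975 cells in 0.1 mL PBS in the right oxter. Dosing began three days after implant, with random allocation to groups. Doses were 10, 20 or 50 mg/kg, oral, once daily for 14 days; vehicle controls got oral 25% PEG-400. Tumor volume was taken as A×B²/2 from perpendicular diameters. Tumors were excised and weighed at the end. n = 5, mean ±SD.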
A general note: A xenograft is tissue or cells of one species grown in another, often human tumour cells in immunodeficient mice.

The subject of series [9] is NCI-H1975. Briefly: Antitumor activity against human NCI-H1975 cells xenografted in STOCK-Foxn1nu/Nju nude mouse assessed as inhibition of tumor growth at 20 mg/kg/day, po qd for 14 days relative to untreated control. In kind it is functional. The note with it: 336 h, read-out: TGI. Summed up: (§2)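 Female/male unstated; 5–6-week-old nude mice (20–25 g) implanted subcutaneously in the right oxter with 3×10⁶ H1975 cells in 0.1 mL PBS. After 3 days, mice were randomised into groups and dosed orally once daily for 14 days at 10, 20 or 50 mg/kg; controls received oral 25% PEG-400. Tumour volume was taken as A×B²/2. Body weight and mortality were monitored. Tumours were weighed at sacrifice. n = 5.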

The target of series [10] is T1, Epidermal growth factor receptor. The experiment in a line: Inhibition of wild type EGFR phosphorylation in human A431 cells assessed as reduction in ERK phosphorylation at 0.2 to 5 uM by Western blotting assay. The class given is cell-based. Summed up: (§3)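 H1975 and A431 cells were treated and then lysed. Lysates were cleared at 12,000 g, 15 min, 4 °C. 50 µg protein was run on 8–12% SDS-PAGE and transferred to PVDF. Membranes were blocked in 5% skim milk, then probed for EGFR, p-EGFR, AKT, p-AKT, ERK, p-ERK and actin. Detection was by ECL. Band IOD was normalized to actin.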
On the technique in general: In western blotting, separated proteins are transferred to a membrane and probed.

Series [11] deals with Epidermal growth factor receptor (Homo sapiens), P00533 [L858R,T790M]. The experiment in a line: Inhibition of EGFR L858R/T790M mutant phosphorylation in human NCI-H1975 cells at 0.2 to 5 uM by Western blotting assay. The class given is cell-based. Summed up: as §3
Sequence of Epidermal growth factor receptor (Homo sapiens), P00533 [L858R,T790M] (P00533 whole entry T790M/L858R, looked up): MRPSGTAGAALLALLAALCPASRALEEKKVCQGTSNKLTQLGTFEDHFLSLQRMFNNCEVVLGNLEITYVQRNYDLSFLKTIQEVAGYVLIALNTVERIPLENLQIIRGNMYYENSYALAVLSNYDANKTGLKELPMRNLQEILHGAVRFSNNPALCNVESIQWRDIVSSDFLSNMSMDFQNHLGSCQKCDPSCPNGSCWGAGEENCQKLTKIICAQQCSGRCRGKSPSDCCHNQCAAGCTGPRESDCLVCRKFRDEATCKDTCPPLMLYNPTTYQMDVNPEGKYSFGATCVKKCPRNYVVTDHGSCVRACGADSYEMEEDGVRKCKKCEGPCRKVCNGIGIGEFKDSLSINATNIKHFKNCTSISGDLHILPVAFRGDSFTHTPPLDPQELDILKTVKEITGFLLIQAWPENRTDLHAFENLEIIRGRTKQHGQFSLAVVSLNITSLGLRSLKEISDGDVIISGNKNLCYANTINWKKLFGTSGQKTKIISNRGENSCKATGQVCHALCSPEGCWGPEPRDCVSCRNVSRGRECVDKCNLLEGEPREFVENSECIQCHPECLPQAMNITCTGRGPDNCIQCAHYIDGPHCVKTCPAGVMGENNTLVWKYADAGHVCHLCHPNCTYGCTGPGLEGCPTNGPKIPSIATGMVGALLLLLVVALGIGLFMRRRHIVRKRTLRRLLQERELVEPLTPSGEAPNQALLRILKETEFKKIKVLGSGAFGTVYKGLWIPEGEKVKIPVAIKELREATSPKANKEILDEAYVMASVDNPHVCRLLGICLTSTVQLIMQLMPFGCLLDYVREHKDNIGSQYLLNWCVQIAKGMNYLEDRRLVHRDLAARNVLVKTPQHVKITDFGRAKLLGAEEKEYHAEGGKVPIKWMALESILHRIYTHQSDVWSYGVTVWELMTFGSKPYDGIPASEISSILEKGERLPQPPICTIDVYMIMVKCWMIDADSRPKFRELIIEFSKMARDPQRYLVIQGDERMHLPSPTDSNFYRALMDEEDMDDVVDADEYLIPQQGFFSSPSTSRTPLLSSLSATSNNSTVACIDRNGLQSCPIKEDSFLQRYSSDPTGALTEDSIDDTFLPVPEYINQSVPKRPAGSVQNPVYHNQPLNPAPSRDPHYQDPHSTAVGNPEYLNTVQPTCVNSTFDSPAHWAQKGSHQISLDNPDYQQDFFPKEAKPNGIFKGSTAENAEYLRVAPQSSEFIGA
For series [12], the system named is NCI-H1975. Briefly: Antitumor activity against human NCI-H1975 cells xenografted in STOCK-Foxn1nu/Nju nude mouse assessed as inhibition of tumor growth at 10 to 50 mg/kg/day, po qd for 14 days relative to untreated control. In kind it is functional, organism-based. The method in brief: as §1
Series [13] has as its system Epidermal growth factor receptor (Homo sapiens), P00533 [L858R,T790M]. The experiment in a line: Inhibition of EGFR L858R/T790M mutant phosphorylation in human NCI-H1975 cells at 5 uM by Western blotting assay. In kind it is cell-based. The method in brief: as §3
For series [14], the target named is T1, Epidermal growth factor receptor. The experiment in a line: Inhibition of wild type EGFR phosphorylation in human A431 cells assessed as reduction in AKT phosphorylation at 0.2 to 5 uM by Western blotting assay. The class given is cell-based. The method in brief: as §3
Series [15] shares this target. Briefly: Inhibition of wild type EGFR phosphorylation in human A431 cells at 0.2 to 5 uM by Western blotting assay. In kind it is cell-based. The method in brief:
as §3

Series [16] concerns Mus musculus. Briefly: Toxicity in human NCI-H1975 cells xenografted STOCK-Foxn1nu/Nju nude mouse assessed as drug tolerability 10 to 50 mg/kg/day, po qd for 14 days relative to untreated control. In kind it is organism-based. The note with it: in vivo, 336 h. The method in brief:
as §2

Series [17] relates to Mus musculus. Briefly: Toxicity in human NCI-H1975 cells xenografted STOCK-Foxn1nu/Nju nude mouse assessed as mouse mortality 10 to 50 mg/kg/day, po qd for 14 days relative to untreated control. The class given is organism-based. The note with it: in vivo, 336 h. Summed up:
as §2

Series [18] concerns Mus musculus. Briefly: Toxicity in human NCI-H1975 cells xenografted STOCK-Foxn1nu/Nju nude mouse assessed as body weight loss 10 to 50 mg/kg/day, po qd for 14 days relative to untreated control. The note with it: in vivo, 336 h. In kind it is organism-based. The method in brief: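 Body weight was tracked over 14 days of once-daily oral dosing at 10, 20 or 50 mg/kg, against 25% PEG-400 vehicle. Mice were nude (STOCK-Foxn1nu/Nju, 5–6 weeks, 20–25 g) carrying s.c. H1975 xenografts (3×10⁶ cells in PBS). Dosing started three days after implant. n = 5, mean ±SD.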

For series [19], the system named is Epidermal growth factor receptor (Homo sapiens), P00533 [L858R,T790M]. The experiment in a line: Inhibition of EGFR L858R/T790M mutant phosphorylation in human NCI-H1975 cells assessed as reduction in AKT phosphorylation at 0.2 to 5 uM by Western blotting assay. In kind it is cell-based. Summed up:
as §3

The subject of series [20] is NCI-H1975. The experiment in a line: Antitumor activity against human NCI-H1975 cells xenografted in STOCK-Foxn1nu/Nju nude mouse assessed as inhibition of tumor growth at 10 mg/kg/day, po qd for 14 days relative to untreated control. The note with it: 336 h, read-out: TGI. The class given is functional. Summed up:
as §1

The subject of series [21] is Epidermal growth factor receptor (Homo sapiens), P00533 [L858R,T790M]. Briefly: Inhibition of EGFR L858R/T790M mutant phosphorylation in human NCI-H1975 cells assessed as reduction in ERK phosphorylation at 0.2 to 5 uM by Western blotting assay. The class given is cell-based. Summed up:
as §3

Take `C=CC(=O)Nc1cccc(Oc2nc(Nc3ccc(CC(=O)N4CCOCC4)cc3)ncc2Cl)c1`: the half-inhibitory concentration (IC50) in series [1] is 2940 nM; in series [2] it was 48 nM; in series [3], 996 nM; in series [4], 101 nM; in [5], greater than 40000 nM; in series [6], 296 nM. Also, the half-inhibitory concentration (IC50) in [7] was 2190 nM.
In the case of `C=CC(=O)Nc1cccc(Nc2nc(Nc3ccc(N4CCN(C(C)=O)CC4)cc3OC)ncc2C(F)(F)F)c1` [ROCILETINIB], the IC50 was 3240 nM in [1], 31 nM in series [2], greater than 40000 nM in series [5] and 299 nM in [6]. In series [8], the inhibition in vivo at 50 mg/kg/day worked out at 70.2%.
Turning to `C=CC(=O)Nc1cccc(Nc2nc(Nc3ccc(OCCN4CCOCC4)cc3)ncc2Cl)c1`, the IC50 came out at 5710 nM in [1]; 43 nM in series [2]; 961 nM in series [3]; 94.7 nM in series [4]; 31500 nM in series [5]; 215 nM in series [6]. In series [7], this compound registered an IC50 of 385 nM.
Regarding `C=CC(=O)Nc1cccc(Nc2nc(Nc3ccc(CN4CCOCC4)cc3OC)ncc2Cl)c1`, the IC50 is 16600 nM in [1]; 52 nM in series [2]; greater than 500 nM in [3]; 17 nM in [4]; 28800 nM in [5]; 287 nM in series [6]. Also, it took 2060 nM to reach half-maximal inhibition in [7] (IC50).
In the case of `C=CC(=O)Nc1ccccc1Nc1nc(Nc2ccc(OCCN3CCOCC3)cc2)ncc1Cl`, the concentration for half-maximal inhibition (IC50) in [1] is 4700 nM; in series [2], 524 nM; in series [5], greater than 40000 nM; in [6], 240 nM; in [7] it was 478 nM.
Consider `C=CC(=O)Nc1cccc(Nc2nc(Nc3ccc(CC(=O)N4CCOCC4)cc3)ncc2Cl)c1`, for which the IC50 in series [1] was 1660 nM; in series [2] it was 58 nM; in [3], less than 500 nM; in series [4] it was 96.6 nM; in series [5], 22000 nM; in series [6], 256 nM. The same compound registered an IC50 in series [7] of 760 nM.
As for `C=CC(=O)Nc1ccccc1Nc1nc(Nc2ccc(OCC(=O)N3CCOCC3)cc2)ncc1Cl`, the IC50 in series [1] stood at 2650 nM; in series [2], 418 nM; in [3] it was 143 nM; in series [4] it was 24.8 nM; in [5] it was 39500 nM; in series [6], 132 nM. The compound further returned a concentration for half-maximal inhibition (IC50) in [7] of 42 nM.
As for `C=CC(=O)Nc1ccccc1Nc1nc(Nc2ccc(NC(=O)CN3CCOCC3)cc2)ncc1Cl`, the IC50 was 5110 nM in series [1]; 491 nM in [2]; 592 nM in series [3]; 21.7 nM in series [4]; 21600 nM in series [5]; 128 nM in [6]. The same compound gave an IC50 in series [7] of 104 nM.
Take `C=CC(=O)Nc1cc(Nc2nccc(-c3cn(C)c4ccccc34)n2)c(OC)cc1N(C)CCN(C)C` [OSIMERTINIB]: in series [9], the inhibition in vivo at 20 mg/kg/day came out at 98.8%.
As for `C=CC(=O)Nc1cccc(Nc2nc(Nc3ccc(CN4CCOCC4)cc3)ncc2Cl)c1`, the “inhibition (INH)” value in series [10], in series [14] and in series [15] was “Dose-dependent effect” in each case. The inhibition entry in series [11] is “Dose-dependent effect”; in [13], 100%; in series [19], “Dose-dependent effect”; in series [21], “Dose-dependent effect”. Also, the TGI entry in series [12] is “Dose-dependent effect”. Also, the IC50 in series [1] was 4450 nM; in [2] it was 44 nM; in series [5], greater than 40000 nM; in series [6], 37 nM; in series [7], 382 nM. Also, in series [8], the inhibition in vivo at 50 mg/kg/day came to 64.6%. Moreover, the inhibition in vivo at 20 mg/kg/day in series [9] is 45.3%. Besides, the Activity entry in series [16] is “Non-Toxic”; in [17] it was “Non-Toxic”; in series [18] it was less than 5%. For the same compound, the inhibition in vivo at 10 mg/kg/day in series [20] was 39%.
As for `C=CC(=O)Nc1cccc(Nc2nc(Nc3ccc(OCCN4CCOCC4)c(Cl)c3)ncc2Cl)c1`, the 50% inhibitory concentration (IC50) in series [1] was 14000 nM; in series [2], 57 nM; in series [3] it was greater than 1000 nM; in series [4], greater than 100 nM; in series [5] it was 22400 nM; in series [6], 500 nM. The compound also came in with an IC50 in series [7] of 870 nM.
As for `C=CC(=O)Nc1ccccc1Nc1nc(Nc2ccc(CN3CCOCC3)cc2)ncc1Cl`, the IC50 in series [1] is 2640 nM; in series [2], 995 nM; in [3], greater than 800 nM; in [4], 15.3 nM; in series [5], greater than 40000 nM; in series [6], 104 nM. The compound also returned a concentration for half-maximal inhibition (IC50) in [7] of 112 nM.
Take `C=CC(=O)Nc1ccccc1Nc1nc(Nc2ccc(OCCCN3CCOCC3)cc2)ncc1Cl`: the IC50 was 4740 nM in series [1]; 587 nM in series [2]; 767 nM in [3]; 21.5 nM in [4]; greater than 40000 nM in series [5]; 217 nM in [6]. It took 584 nM to reach half-maximal inhibition in [7] (IC50).
Take `C=CC(=O)Nc1cccc(Nc2nc(Nc3ccc(CN4CCOCC4)cc3)ncc2F)c1`: the IC50 worked out at 4460 nM in series [1]; 41 nM in series [2]; 500 nM in series [3]; 80.8 nM in [4]; 22700 nM in series [5]; 609 nM in [6]. The IC50 in series [7] was found to be 444 nM.

As a reminder, the IC50 is the concentration that gives 50% inhibition. What is called inhibition is the share of the control response that was lost under treatment.
